Source: PubChem (several laboratories)
Compounds with a hit are over-represented: about 4.2% of the library has one in this group of screens.
hERG protect – shields human hERG channel from block by proarrhythmic agents; Q12809; CHO-hERG, FluxOR thallium flux, dofetilide IC70 present; activation (rescue from dofetilide block), less the hit threshold, % at 10 µM; hit rate 0.51% among 310,000; AID 1511;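 active means activation above the mean of controls blocked by dofetilide plus 5 SD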;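 further: thallium influx through hERG after potassium depolarization seen as dye fluorescence rise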
Target sequence (Q12809 whole entry, looked up): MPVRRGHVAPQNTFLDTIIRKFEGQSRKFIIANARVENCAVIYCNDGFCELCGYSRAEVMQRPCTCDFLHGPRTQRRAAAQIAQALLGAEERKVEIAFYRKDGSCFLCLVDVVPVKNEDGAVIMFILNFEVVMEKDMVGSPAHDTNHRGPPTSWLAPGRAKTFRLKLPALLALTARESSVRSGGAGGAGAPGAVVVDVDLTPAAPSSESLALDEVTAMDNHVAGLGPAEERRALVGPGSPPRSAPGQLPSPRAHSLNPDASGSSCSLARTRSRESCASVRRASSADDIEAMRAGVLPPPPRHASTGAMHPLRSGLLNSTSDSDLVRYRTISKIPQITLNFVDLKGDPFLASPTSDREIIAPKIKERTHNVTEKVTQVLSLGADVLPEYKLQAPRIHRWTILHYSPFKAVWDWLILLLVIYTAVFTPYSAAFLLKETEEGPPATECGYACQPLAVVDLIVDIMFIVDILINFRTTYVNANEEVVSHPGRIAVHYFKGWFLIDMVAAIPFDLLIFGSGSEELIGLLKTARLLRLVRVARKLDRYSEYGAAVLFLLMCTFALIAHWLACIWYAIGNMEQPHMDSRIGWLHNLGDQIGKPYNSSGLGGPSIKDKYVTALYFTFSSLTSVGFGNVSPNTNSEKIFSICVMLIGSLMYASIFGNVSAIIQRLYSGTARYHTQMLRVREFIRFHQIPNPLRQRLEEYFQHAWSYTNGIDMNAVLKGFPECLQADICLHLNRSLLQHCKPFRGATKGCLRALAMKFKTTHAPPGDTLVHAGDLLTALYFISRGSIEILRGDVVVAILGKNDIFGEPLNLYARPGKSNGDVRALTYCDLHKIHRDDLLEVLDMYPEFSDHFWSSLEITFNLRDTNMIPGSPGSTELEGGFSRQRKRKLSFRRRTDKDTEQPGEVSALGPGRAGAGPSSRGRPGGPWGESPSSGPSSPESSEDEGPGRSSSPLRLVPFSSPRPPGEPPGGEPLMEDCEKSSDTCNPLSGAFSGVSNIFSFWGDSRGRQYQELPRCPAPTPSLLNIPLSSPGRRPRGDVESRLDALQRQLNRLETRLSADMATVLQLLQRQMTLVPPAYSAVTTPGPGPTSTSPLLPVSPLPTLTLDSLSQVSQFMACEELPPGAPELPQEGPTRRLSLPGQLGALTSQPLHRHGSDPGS
Mot1-301 SUMO – inhibitors of SUMOylation pathway: yeast Mot1-301 growth rescue | S. cerevisiae Mot1-301 growth rescue, ATP luminescence, 38.5C; percent above DMSO median, 100 means doubled | growth rescue, % at 18.8 µM | hit rate 1% among 320,000;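 active means every valid replicate shows activation above 250% relative to neutral control wells; inactive means the rest, any valid replicate at or below 250%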;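 further: OY570 slx delta 5 strain wells were the positive control but not used for scaling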
KCNQ1 block – blocks the human KCNQ1 potassium channel; P51787; CHO-K1 KCNQ1, FluxOR thallium flux fluorescence; active compounds read high; B-score at 10 µM; hit rate 1.3% among 310,000;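 active means compounds whose thallium flux B-score, printed positive for inhibition, exceeds three library SD while starting fluorescence stays within three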;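 further: channel opened by potassium depolarization with thallium stimulus after 20 min compound exposure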
AI-2 QS mod – modulators of Vibrio harveyi AI-2 quorum sensing system; Vibrio harveyi JMH597 AI-2 luminescence/OD600 ratio, 9 h; active compounds read low; strain lacks LuxN and CqsS sensors; 0 = neutral-control median; activity change, % at 7.5 µM; hit rate 0.4% among 300,000; AID 2094; in the data active means activity change below about -75%, passing the limit was not always enough;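 further: luminescence divided by OD600 gain over 9 h not by final OD600 alone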
KCC2 mod – modulators of human KCC2 chloride dependent transport. KCC2 cells, thallium flux FluoZin-2 fluorescence. Q9H2X9. hit rate 2.2% among 190,000. B-score of Tl+ flux slope (higher = more flux/activation; lower = inhibition) at 10 µM;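 active means thallium flux slope and its plate-corrected score both differing from the plate sample mean at a set confidence after two filtering rounds, in either direction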;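 further: slope of fluorescence scaled to starting intensity during 10 to 20 s after thallium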
KCNQ1 pot – potentiates or activates the human KCNQ1 potassium channel | hit rate 0.35% among 310,000 | B-score at 10 µM | P51787 | CHO-K1 KCNQ1, thallium flux FluxOR fluorescence; active compounds read high;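 active means fluorescence ratio B-score, a plate-corrected score, at least three library SD, with initial intensity B-score within 5 SD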
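assay system = CHO-K1 cells stably expressing KCNQ1 | medium = assay buffer, equal DMSO in all wells | timing = 37 °C overnight plating, 90-min dark dye load, 20-min compound pretreatment | measured by = kinetic FluxOR thallium fluorescence, 10-s 1-Hz baseline, 110-s post-stimulus read | measure = fluorescence change relative to baseline, converted to B score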
KCNQ1 inh valid – confirmation of human KCNQ1 potassium channel inhibitors. shares compounds with KCNQ1 block. KCNQ1 cell line, FluxOR thallium flux fluorescence. inhibition, % at 10 µM. hit rate 93% among 1,600. AID 588353;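 active means primary screen active, with duplicate mean exceeding buffer control mean plus 3 SD of buffer wells, cut at about 28% in these data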;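 further: 0% = buffer control ratio and 100% = XE991 inhibitor control ratio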
CHO KCNQ1 ctr – activity in parental CHO cells lacking KCNQ1; shares compounds with KCNQ1 block; parental CHO-K1, FluxOR thallium flux fluorescence ratio; active compounds read low; zero means no signal rise above baseline; fluorescence ratio (Tl flux) at 10 µM; hit rate 21% among 1,600; AID 588366;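 active means mean of duplicate thallium-flux fluorescence ratios in parental host cells more than 5 SD below the buffer control mean, cut at about 0.38 in these data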;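 further: ratio is peak minus minimum fluorescence divided by baseline fluorescence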
KCNQ1 ephys val – human KCNQ1 inhibition validated by electrophysiology; AID 624120; shares compounds with KCNQ1 block; calls only at 10 µM; hit rate 20% among 490; KCNQ1-CHO cells, automated patch clamp current;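 active means KCNQ1 current drop exceeding 3 SD of negative control wells, seen in both duplicate runs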;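 further: steady state current during a 2 s step from -80 to +40 mV; negative values mean current inhibition and positive values mean potentiation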
KCNQ2 inh – selectivity of KCNQ1 inhibitors: inhibition of rat KCNQ2 channel; hit rate 71% among 1,600; shares compounds with KCNQ1 block; KCNQ2 cells, FluxOR thallium flux fluorescence; inhibition, % at 10 µM;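 active means mean percent inhibition of the KCNQ2 thallium signal more than 5 SD above the buffer-only control wells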;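 further: KCNQ2 expressed in CHO cells; 0% = buffer control wells and 100% = XE-991 inhibitor control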
KCNQ1 KCNE1 spec – KCNQ1 inhibitor that also blocks human KCNQ1/KCNE1 channel. shares compounds with KCNQ1 block. KCNQ1/KCNE1 cells, FluxOR thallium flux fluorescence. inhibition, % at 10 µM. hit rate 77% among 1,600;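 active means mean percent inhibition of duplicate wells above the buffer-only control mean plus 3 SD of those controls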;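 further: 0% = buffer only wells and 100% = XE-991 inhibitor control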
* marks the source's active call; other numbers are inactive results; i = inactive; / = no result given; + = active, no number.

SMILES	hERG protect	Mot1-301 SUMO	KCNQ1 block	AI-2 QS mod	KCC2 mod	KCNQ1 pot	KCNQ1 inh valid	CHO KCNQ1 ctr	KCNQ2 inh	KCNQ1 KCNE1 spec	others
Cc1cc(=O)n(CC(=O)NC2CC2)c2c1c(C)nn2-c1ccccc1	-9.2	-7.2	7*	9.0	/	i	79.5*	0.457	i	93.5%*
Cc1cccc(NC(=O)CNC(=O)c2sc3ccccc3c2Cl)n1	-14.5	-0.9	i	-0.5	/	i	/	/	/	/
CC1CCCC(NC(=O)CCC(=O)NCc2ccccc2)C1C (stereo not given)	-1.1	268.9	i	8.8	/	i	/	/	/	/
Oc1c(C=Nc2cccc3cccnc23)sc2ccccc12	-18.5	-21.6	10*	4.1	-0.0405	i	87.5*	0.359*	i	134.0%*
Cc1cc(OCC(=O)Nc2ccccc2N2CCCC2)ccc1C(C)C	-12.9	-17.7	9*	8.5	/	i	72.5*	0.511	82.3%*	99.5%*
Cc1ccc(S(=O)(=O)NC(=O)c2cc(C)n(-c3ccc(N(C)C)cc3)c2C)cc1	-11.5	-20.7	6*	16.6	0.182	i	30.5*	0.535	i	i
CC(C)=CCc1c(O)cc(O)c2c1OC(c1ccc(O)cc1)CC2=O (stereo not given)	-9.8	-11.5	9*	43.4	/	i	130.5*	0.345*	107.7%*	+
S=C(c1ccc(-c2cccc(Cl)c2)o1)N1CCCCC1	-9.4	19.9	6*	-10.2	-1.33	i	92.5*	0.413	86.7%*	100.5%*	KCNQ1 ephys val=i
Cc1noc(C)c1S(=O)(=O)NCc1ccc(CN(C)C)cc1	/	-9.2	/	/	/	/	/	/	/	/
CCOC(=O)c1cnc2c(C)c(Cl)ccc2c1NCCCN1CCOCC1	-4.4	-5.8	i	7.0	/	i	/	/	/	/
Cc1cc(C)c2c(N)c(C(=O)Nc3ccc(F)cc3)sc2n1	-5.6	76.8	i	11.5	/	i	/	/	/	/
COc1ccc(-c2cc3ccccc3s2)cc1[C@H]1[C@H]2C=CC[C@@H](C)[C@@H]2C(=O)N1Cc1ccccc1	-3.9	-0.4	i	11.7	2.26	i	/	/	/	/
COc1ccc(NC(=O)c2ccccc2OCc2ccc(F)cc2)c(OC)c1	-10.6	41.5	8*	37.0	/	i	75.5*	0.448	84.7%*	108.0%*
O=C(Nc1ccc(F)cc1)c1cc(S(=O)(=O)Nc2ccc(F)cc2)cs1	-8.7	563.8	7*	14.8	-0.0472	i	66.5*	0.463	62.3%*	i
Cc1ccc2c(C(=O)N3CCN(c4ccccc4)CC3)cc(-c3cccnc3)nc2c1C	-18.3	5.2	8*	38.9	-1.52	i	92.0*	0.461	i	192.0%*	KCNQ1 ephys val=i
CC(=O)c1ccc(NC(=S)NC2CCCC(C)C2C)cc1 (stereo not given)	-12.3	-1.6	7*	-12.0	-0.00333	i	47.0*	0.593	i	34.5%*
O=C(O)/C=C/c1ccc(S(=O)(=O)N2CCN(CCN3C(=O)C4C5C=CC(C5)C4C3=O)CC2)cc1 (stereo not given)	-13.7	6.7	i	13.7	0.161	i	/	/	/	/
CCOC(=O)N1CCN(c2ccncc2S(=O)(=O)N2CCCCC2)CC1	-2.7	106.7	i	18.8	/	i	/	/	/	/
COc1ccc(N/C(C)=C/C(=O)c2ccccc2)cc1	-2.1	-9.0	i	30.8	0.129	i	/	/	/	/
COC(=O)c1ccccc1NC(=O)/C=C/C(=O)O	-0.2	-13.7	i	11.6	0.473	i	/	/	/	/
O=C(Cc1ccccc1)Nc1nc2ccccc2s1	-6.2	15.0	i	-30.1	-0.543	i	/	/	/	/
COc1cccc(-c2csc(N3CCN(C(=O)Nc4ccc(Cl)cc4)CC3)n2)c1	-21.7	4.3	12*	7.4	-1.09	i	147.5*	0.364*	105.0%*	+
CCCCCCCCOC(=O)c1nc(Cl)c(Cl)c(N)c1Cl	-8.9	248.1	7*	31.2	0.45	i	101.0*	0.46	65.0%*	126.5%*	KCNQ1 ephys val=i
Cc1cccc(N2CCN(S(=O)(=O)c3ccc4c(c3)C(C)(C)C(=O)N4C)CC2)c1C	-5.6	20.9	i	24.8	/	i	/	/	/	/
Cc1occc1C(=O)NCCCCNC(=O)c1ccoc1C	-9.0	6.3	i	9.3	/	i	/	/	/	/
SMILES	hERG protect	Mot1-301 SUMO	KCNQ1 block	AI-2 QS mod	KCC2 mod	KCNQ1 pot	KCNQ1 inh valid	CHO KCNQ1 ctr	KCNQ2 inh	KCNQ1 KCNE1 spec	others
O=C(CN(C(=O)c1csnn1)c1ccc(Cl)cc1)NCc1ccc2c(c1)OCO2	-6.1	1.3	i	1.7	/	i	/	/	/	/
O=c1c2ccccc2[nH]c(=S)n1CCCN1CCN(c2ccccc2)CC1	-7.8	47.3	i	11.3	/	i	/	/	/	/
O=C(c1ccc(C(F)(F)F)cc1)c1c[nH]c(C(=O)NCCCn2ccnc2)c1	-20.6	4.7	7*	23.2	0.183	i	59.0*	0.441	i	89.0%*
CCCn1nc(NC(=O)c2cccs2)c2cc3cccc(C)c3nc21	-10.1	-10.6	7*	4.5	0.188	i	157.5*	0.32*	i	+
CCOC(=O)C1=NN(C(=O)c2ccco2)C2(CC2)C1	-1.7	-7.1	i	15.7	-0.237	i	/	/	/	/
Cc1csc(NC(=O)c2c(O)c3c(n(CC(C)C)c2=O)CCCC3)n1	-1.8	14.9	10*	9.9	0.345	i	104.0*	0.484	107.7%*	90.0%*	KCNQ1 ephys val=i
CCOc1ncccc1C(=O)OCC(=O)NC(=O)NC(C)C	-11.8	-4.9	8*	16.6	0.56	i	0.0	0.507	i	i
COc1ccccc1CCNC(=O)c1cc(COc2cccc(C(F)(F)F)c2)on1	-2.2	8.7	7*	7.3	/	i	100.0*	0.446	87.7%*	98.5%*	KCNQ1 ephys val=i
COc1ccc(/C=N/NC(=O)c2cc3c(ccc4ccccc43)o2)c(OC)c1	-22.7	/	18*	9.0	/	i	82.5*	0.434	63.7%*	170.5%*
